Laboratory results reported in the EternaBench riboswitch data.

Tested on: MS2 coat protein
Assay: apparent Kd, MS2 coat protein; higher = weaker binding; RNA-MaP array; tryptophan 2.4 mM where present
Outline: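 Designs on Illumina sequencing-chip clusters, transcribed by stalled E. coli RNA polymerase, were exposed to SNAP-549-labelled MS2 coat protein in doubling steps from 0.7 or 1.5 nM up to 3 µM, without and then with constant ligand. The buffer held 100 mM Tris-HCl pH 7.5, 80 mM KCl, 4 mM MgCl2, BSA, DTT, yeast tRNA and Tween-20. Apparent Kd values are medians of filtered per-cluster binding-curve fits to green signal normalised to red-channel RNA signal and control-cluster median Fmax.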

[1] = designed as: ON switch for tryptophan, no ligand
[2] = ligand present: tryptophan, designed as: ON switch for tryptophan
[3] = designed as: OFF switch for tryptophan, no ligand
[4] = ligand present: tryptophan, designed as: OFF switch for tryptophan

Row | Sequence | apparent Kd [1] | apparent Kd [2] | apparent Kd [3] | apparent Kd [4]
1 | ACAUUAGCCACGGCCGCCACUGCCUUAUGAUUAUAAGGAUUAAUGAACAUGAGGAUCACCCAUGUCAGGACCGGGUGCCUACCAU | 22 nM | 20.7 nM | – | –
2 | ACGUUGAAGUCGGCCGCCACUGAUUUCAUGUUCAACAUGAGGAUCACCCAUGUACCUUAUGUUAACAGGACCGGGACGUAUACGA | 479 nM | 117 nM | – | –
3 | AGCGUGCAUAGGAAAACUAUGUACGCAAAUCGAGGACCGGUACGGCCGCCACUCGUCCUCAACAUGAGGAUCACCCAUGUAAUAA | – | – | 19.9 nM | 34.7 nM
4 | AGUUACUCGAACAUGGUUGACGAGUGGCAACGAGGACCGGUACGGCCGCCACUCGAAUAAACAUGAGGAUCACCCAUGUACAAAU | 135 nM | 104 nM | – | –
5 | AGUUAUUCGAACAUGGUUGACGAGUGGCAACGAGGACCGGUACGGCCGCCACUCGAAUAAACAUGAGGAUCACCCAUGUACAAAU | 342 nM | 287 nM | – | –
6 | AGUUUGGACUCGGCCGCCACUCGUGAUGCUUUGGCACAUGAGGAUCACCCAUGUGGUCGGCCUUAGAGGACCGGGAGUACCAGCC | 405 nM | 43 nM | – | –
7 | AUAACCCUUGACUAAAACACUAAAUCAGUUCGAGGACCGGUACGGCCGCCACUCGUGUCAAGACAUGAGGAUCACCCAUGUACCU | 35.8 nM | 23.3 nM | – | –
8 | AUAAUAAUCAUGGGUGAAGGUCCUCGCAAACGAGGACCGGUACGGCCGCCACUCGAACAUGAGGAUCACCCAUGUGUGAGGACCU | 58.8 nM | 36.9 nM | – | –
9 | AUUCAUGGAAACAUGACAUACAUAACCGGUCGAGGACCGGUACGGCCGCCACUCGGUUGGUGGCACAUGAGGAUCACCCAUGUUA | 23.9 nM | 26.4 nM | – | –
10 | AUUGUCGUGUCGGCCGCCACUGUCAUGGUUUUCGUGGAAAACAUGAGGAUCACCCAUGUAAUUGACAGGACCGGGACAUGGCGGC | – | – | 9.29 nM | 10.4 nM
11 | CACGCACGAUCGGCCGCCACUCAUGUAGCUUACAUGAGGAUCACCCAUGUAUUUUCUUUCUUAUAGAGGACCGGGAUCGUGCGUG | 17.6 nM | 15.3 nM | – | –
12 | CCUCAAUAGACGGCCGCCACUGAGACAUGAGGAUACAUGAGGAUCACCCAUGUGGGUGUGUCACGCAGGACCGGGUCAAGACCCG | 523 nM | 514 nM | – | –
13 | CUACAUUUGUAGAAACCGGUCAACAAUAAUCGAGGACCGGUACGGCCGCCACUCGUAUAAUUUAAUACAUGAGGAUCACCCAUGU | 14.9 nM | 15.4 nM | – | –
14 | CUAUAUAUAUCGGCCGCCACUUACUCAUGAGGUAACAACAUGAGGAUCACCCAUGUUUGAGGAUCAAGGACCGGGAUAUAUAUAG | 27.4 nM | 16.6 nM | – | –
15 | CUCAUCCACGCGGCCGCCACUAUUUUUAGGUGUGGGUGUGACGUAUUACAUGAGGAUCACCCAUGUAGGACCGGGCGUGGAUGAG | – | – | 385 nM | 485 nM
16 | CUUGGCUGUGCGGCCGCCACUGACUCAUCCUGCAUUACAUGAGGAUCACCCAUGUUGCGGCCUCCCAGGACCGGGCAUAGCCUGC | 390 nM | 91.3 nM | – | –
17 | GAGCUCGUGGACUGGCGUGCUCCGCUCCGUCGAGGACCGGUACGGCCGCCACUCGACAUGAGGAUCACCCAUGUGUGAGCUCGCG | – | – | 62.5 nM | 30.6 nM
18 | GAGUAGAGGACGGCCGCCACUGAACAUGAGGAUCACCCAUGUCGUGAUCCGUUACCUAAAGAAGAUAGGACCGGGUCAUGUACUC | – | – | 27.3 nM | 28.7 nM
19 | GCGUGGUCUGCGGCCGCCACUCAAGGAGCUACAUAGCUCCUAGACAUGAGGAUCACCCAUGUCGCGAGGACCGGGUAGAUUCUCC | 96 nM | 30.8 nM | – | –
20 | GCUAGGUCAUCGGCCGCCACUAUUAGUGGUUCGAACAUGAGGAUCACCCAUGUGCCACAUGCGCAUAGGACCGGGAUGACCUAGC | 12.7 nM | 9.42 nM | – | –
21 | GGAGUAGAUGCGGCCGCCACUUUCUCAAGACACUACAUGAGGAUCACCCAUGUCCAUUCUACACUAAGGACCGGGCAUCCCAUGG | 54.3 nM | 39.5 nM | – | –
22 | GGUUACUCUACGGCCGCCACUGAUAAAUAAUAAACCUGUACAUAAACAUGAGGAUCACCCAUGUACAGGACCGGGUAGUGUAACC | 32.8 nM | 24.1 nM | – | –
23 | GUUGUAUACUCGGCCGCCACUGAGAGAGUCAUGUAAACAUGAGGAUCACCCAUGUAAUAUAUAUACAGGACCGGGAGUAUGGUAA | – | – | 15 nM | 12.9 nM
24 | UAAUCAGUGCCGGUUCUCGGAUCCUCAUGUCGAGGACCGGUACGGCCGCCACUCGGAACAUGAGGAUCACCCAUGUAAUAAUAAU | – | – | 97.3 nM | 92.7 nM
25 | UAUCGUCAGACGGCCGCCACUAGAACAUGAGGAUCACCCAUGUAAGUGGCCGGUCUCCUCAUGACUAGGACCGGGUCUGACGAAU | – | – | 8.69 nM | 9.94 nM
26 | UAUUAUCAGUCGGCCGCCACUGACACAUGAGGAUCACCCAUGUAAUUUGGGUUAUAUAGAAAAUACAGGACCGGGACUAAGGCUA | – | – | 260 nM | 276 nM
27 | UCGUUUUAGUCGGCCGCCACUGUAUGCAUGUUUAACAUGAGGAUCACCCAUGUCCCGUUCUAUUUCAGGACCGGGACGUAAUCGA | 525 nM | 344 nM | – | –
28 | UUAUAAGUACCGGUCCUCAGAUCCUCAUGACGAGGACCGGUACGGCCGCCACUCGAAACAUGAGGAUCACCCAUGUAAUAAUAUU | – | – | 22.1 nM | 20 nM
29 | UUCGUAUUGUCGGCCGCCACUGCAACAUGAGGAUCACCCAUGUAAGAAUGGUUGUAAAUAUAUUACAGGACCGGGACAAUAGUAA | – | – | 17.6 nM | 51.6 nM
30 | UUUUACGGCGAUCUGGGUUUACCAGAUCGGCGAGGACCGGUACGGCCGCCACUCGUGUUUCUUUGACAUGAGGAUCACCCAUGUA | 26.9 nM | 16.2 nM | – | –
